MrgX1 PAM: positive allosteric modulators of MrgX1, primary screen, HEK293 cells, Fluo-4 calcium flux. 310,000 tested, 0.63% active. FDSS; active compounds read high. B-score at 10 µM;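 active means plate-corrected calcium response at least 3 library SD above typical, normal starting fluorescence, not activating the receptor alone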;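 further: compound read alongside a low EC10 to EC30 dose of BAM8-22 agonist; peak minus trough fluorescence over baseline measured at the second addition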
Target sequence (Q96LB2 whole entry, looked up): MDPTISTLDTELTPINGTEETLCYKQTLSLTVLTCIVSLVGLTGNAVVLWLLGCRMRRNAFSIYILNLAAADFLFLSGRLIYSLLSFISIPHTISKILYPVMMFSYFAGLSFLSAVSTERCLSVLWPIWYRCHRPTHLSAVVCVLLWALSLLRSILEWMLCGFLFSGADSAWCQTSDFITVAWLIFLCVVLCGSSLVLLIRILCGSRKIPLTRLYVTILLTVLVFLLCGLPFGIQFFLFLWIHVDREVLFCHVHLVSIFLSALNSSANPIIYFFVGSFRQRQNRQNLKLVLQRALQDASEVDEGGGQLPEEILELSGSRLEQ
RGS4 block: RGS4 inhibitors, primary screen, cell-based, HEK293 M3R inducible RGS4, calcium flux; Regulator of G-protein signaling 4 (Homo sapiens), P49798; Fluo-4 calcium flux; active compounds read high; triggered by carbachol at its EC20; B-score at 10 µM; 310,000 tested, 0.45% active;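 active means B-score, a plate-corrected calcium signal, over three deviations above library mean, with baseline fluorescence within five deviations of library mean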;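 further: RGS4 expression induced by doxycycline in cells with stable M3 receptor; B-score is computed from the integrated fluorescence ratio over baseline after carbachol; higher B-score means a larger calcium signal and so more RGS4 inhibition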
Target sequence (P49798 whole entry, looked up): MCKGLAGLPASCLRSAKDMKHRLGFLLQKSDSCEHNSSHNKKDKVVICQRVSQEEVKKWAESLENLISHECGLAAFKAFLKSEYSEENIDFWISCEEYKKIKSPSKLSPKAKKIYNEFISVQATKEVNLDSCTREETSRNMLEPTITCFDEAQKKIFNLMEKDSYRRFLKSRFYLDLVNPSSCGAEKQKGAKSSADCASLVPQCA
RGS4 pot: RGS4 potentiators or activators, primary screen, cell-based, HEK293 M3R inducible RGS4, calcium flux; 310,000 tested, 0.92% active; AID 463111, 2010; B-score at 10 µM; carbachol calcium flux Fluo4; active compounds read low;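 active means B-score of the integrated calcium signal more than 4 SD below the library mean, with starting fluorescence not abnormally high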;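 further: negative B-score means reduced calcium response which marks RGS4 activation or potentiation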
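test system = M3R-expressing HEK293 line, RGS4 induced by doxycycline | probe or stimulus = carbachol at ECmax as muscarinic agonist stimulus | timing = dye loading 30 min 37 °C, buffer rest 30 min RT | signal = calcium dye Fluo4 fluorescence | evaluation = B score from integrated fluorescence ratio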
MrgX1 ag: agonists of human MrgX1 receptor, primary screen, HEK293 cells, Fluo-4 calcium flux | Fluo-4 calcium fluorescence, agonist mode; active compounds read high | B-score at 10 µM | Mas-related G-protein coupled receptor member X1 (Homo sapiens), Q96LB2 | 310,000 tested, 0.44% active;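 active means calcium response B-score plate-corrected fluorescence ratio at least 3 library SD, with starting fluorescence B-score inside 5 SD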
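System – MrgX1-expressing HEK293 cells · Incubation – cells plated overnight, dye loaded 0.5 h 37 °C, 0.5 h room temperature · Technique – kinetic Fluo-4 NW fluorescence of intracellular calcium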
MrgX1 antagonist: antagonists of human MrgX1 receptor, primary screen, HEK293 cells, Fluo-4 calcium flux; Mas-related G-protein coupled receptor member X1 (Homo sapiens), Q96LB2; BAM8-22 antagonism; active compounds read low; B-score at 10 µM; 310,000 tested, 1.3% active; AID 588676, 2011;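 active means calcium-response B-score plate-corrected more than 3 library SD below zero, starting fluorescence within 5 deviations, no agonist response on first addition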;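 further: peak minus trough fluorescence over baseline after final BAM8-22 challenge near maximal dose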
* marks the source's active call; other numbers are inactive results. Rows were chosen to be rich in hits. Some 3.5% of all compounds tested hit in one or more screens of this group.

Results for CCc1ccc(OCC(=O)Nc2ccc(-c3cc4ccccc4oc3=O)c(OC)c2)cc1 ?
MrgX1 PAM: inactive; RGS4 block: inactive; RGS4 pot: inactive; MrgX1 ag: inactive; MrgX1 antagonist: inactive

Results for CC(=O)Nc1ccc(-c2cc(C(=O)O)c3ccc(C)cc3n2)cc1 ?
MrgX1 PAM: inactive; RGS4 block: inactive; RGS4 pot: inactive; MrgX1 ag: inactive; MrgX1 antagonist: inactive

How did C=CCNC(=O)COC(=O)c1ccc(Sc2nncn2C)c([N+](=O)[O-])c1 do in these assays?
MrgX1 PAM: inactive; RGS4 block: inactive; RGS4 pot: inactive; MrgX1 ag: inactive; MrgX1 antagonist: -5.17*

How did COc1ccc(/C=C\C(=O)Oc2cccc(/C=N/NC(=O)Cc3ccc(OC)c(OC)c3)c2)cc1 do in these assays?
MrgX1 PAM: inactive; RGS4 block: inactive; RGS4 pot: inactive; MrgX1 ag: inactive; MrgX1 antagonist: -5.48*

How did COc1cccc(CN(C)C(=O)CSc2nc3ccccc3[nH]2)c1OC do in these assays?
MrgX1 PAM: inactive; RGS4 block: inactive; RGS4 pot: inactive; MrgX1 ag: inactive; MrgX1 antagonist: inactive

What do the screens show for `O=C(CC12CC3CC(CC(C3)C1)C2)Nc1nncs1`?
MrgX1 PAM: inactive; RGS4 block: inactive; RGS4 pot: inactive; MrgX1 ag: inactive; MrgX1 antagonist: inactive

What do the screens show for `Cc1nc(N2CCCCC2)c2c(C)c(C(=O)Nc3ccc4c(c3)OCCO4)sc2n1`?
MrgX1 PAM: inactive; RGS4 block: inactive; RGS4 pot: -7.01*; MrgX1 ag: inactive; MrgX1 antagonist: inactive

What do the screens show for `COC(=O)C1=NN(C(=O)c2ccc(C)cc2)C(O)(c2ccc(Cl)cc2)C1` (stereo not given)?
MrgX1 PAM: inactive; RGS4 block: inactive; RGS4 pot: inactive; MrgX1 ag: 66.6*; MrgX1 antagonist: inactive

Results for COc1ccccc1N/C=C/c1onc(C)c1[N+](=O)[O-] ?
MrgX1 PAM: inactive; RGS4 block: inactive; RGS4 pot: inactive; MrgX1 ag: inactive; MrgX1 antagonist: -6.45*

What do the screens show for `O=[N+]([O-])c1cc(S(=O)(=O)N2CCCCCC2)ccc1F`?
MrgX1 PAM: 6.63*; MrgX1 ag: inactive; MrgX1 antagonist: inactive

Results for C=CCNC(=S)Nc1ccc(Cl)c(S(=O)(=O)N2CCOCC2)c1 ?
MrgX1 PAM: inactive; RGS4 block: inactive; RGS4 pot: inactive; MrgX1 ag: inactive; MrgX1 antagonist: inactive

How did OCCC#Cc1c(-c2ccsc2)sc2ccccc12 do in these assays?
MrgX1 PAM: inactive; RGS4 block: inactive; RGS4 pot: inactive; MrgX1 ag: inactive; MrgX1 antagonist: inactive

Results for Cc1ccc(C)c(NC(=O)CN(C)C(=O)c2ccccc2OCc2ccccc2Cl)c1 ?
MrgX1 PAM: inactive; RGS4 block: inactive; RGS4 pot: inactive; MrgX1 ag: inactive; MrgX1 antagonist: inactive

Results for CCCCn1c(=O)[nH]c(=O)c2c1ncn2Cc1ccco1 ?
MrgX1 PAM: inactive; RGS4 block: inactive; RGS4 pot: inactive; MrgX1 ag: inactive; MrgX1 antagonist: inactive

What do the screens show for `CN(C)CC/C=C1/c2cc(F)ccc2Sc2ccc(Cl)cc21`?
MrgX1 PAM: inactive; RGS4 block: inactive; RGS4 pot: -10*; MrgX1 ag: inactive; MrgX1 antagonist: inactive

How did O=C(c1cccs1)N1CCN(C23CC4CC(CC(C4)C2)C3)CC1 do in these assays?
MrgX1 PAM: inactive; RGS4 block: inactive; RGS4 pot: -7.29*; MrgX1 ag: inactive; MrgX1 antagonist: inactive

How did COc1cccc(CNC23CC4CC(CC(C4)C2)C3)c1OCc1ccccc1 do in these assays?
MrgX1 PAM: inactive; RGS4 block: inactive; RGS4 pot: inactive; MrgX1 ag: inactive; MrgX1 antagonist: inactive

What do the screens show for `CCOc1ccc(N2C(=O)CC(Sc3nc(-c4cccs4)cc(C(F)(F)F)c3C#N)C2=O)cc1` (stereo not given)?
MrgX1 PAM: inactive; RGS4 block: inactive; RGS4 pot: inactive; MrgX1 ag: inactive; MrgX1 antagonist: -7.06*

How did O=C1CSC(c2ccccc2)N1c1ccc([N+](=O)[O-])cc1 (stereo not given) do in these assays?
MrgX1 PAM: inactive; RGS4 block: inactive; RGS4 pot: -6.97*; MrgX1 ag: inactive; MrgX1 antagonist: inactive

Results for CC1CC(C)CN(CCCNC(=O)c2ccc3c(c2)N(Cc2ccccc2)C(=O)c2ccccc2S3=O)C1 (stereo not given) ?
MrgX1 PAM: inactive; RGS4 block: inactive; RGS4 pot: -7.25*; MrgX1 ag: inactive; MrgX1 antagonist: inactive

How did O=C(COCc1cc(-c2ccc3c(c2)OCO3)on1)N1CCCCC1 do in these assays?
MrgX1 PAM: inactive; RGS4 block: inactive; RGS4 pot: inactive; MrgX1 ag: inactive; MrgX1 antagonist: inactive

How did O=C(O)CCC(NC(=O)C1CCCN1C(=O)OCc1ccccc1)C(=O)O (stereo not given) do in these assays?
MrgX1 PAM: inactive; RGS4 block: inactive; RGS4 pot: inactive; MrgX1 ag: inactive; MrgX1 antagonist: -6.39*

Results for COc1ccc(/C=C2/SC(=S)N(NS(=O)(=O)c3ccccc3)C2=O)cc1 ?
MrgX1 PAM: inactive; RGS4 block: inactive; RGS4 pot: inactive; MrgX1 ag: 30.6*; MrgX1 antagonist: inactive

Results for O=[N+]([O-])c1cc([N+](=O)[O-])c(Oc2c(Cl)cccc2Cl)cc1NN1CCCCC1 ?
MrgX1 PAM: inactive; RGS4 block: inactive; RGS4 pot: inactive; MrgX1 ag: inactive; MrgX1 antagonist: inactive

How did Cc1ccc(Cl)cc1NC(C#N)c1ccccc1 (stereo not given) do in these assays?
MrgX1 PAM: inactive; RGS4 block: inactive; RGS4 pot: inactive; MrgX1 ag: inactive; MrgX1 antagonist: inactive

Results for C/C(=N/NC(=O)c1ccncc1)C1=C(O)CC(C)(C)CC1=O ?
MrgX1 PAM: inactive; RGS4 block: inactive; RGS4 pot: inactive; MrgX1 ag: inactive; MrgX1 antagonist: -4.67*

What do the screens show for `Cc1cc(=O)[nH]c(SCC(=O)NCCC2=CCCCC2)n1`?
MrgX1 PAM: inactive; RGS4 block: inactive; RGS4 pot: inactive; MrgX1 ag: inactive; MrgX1 antagonist: inactive

Results for O=C(c1ccc(Cl)c(S(=O)(=O)N2CCOCC2)c1)N(c1ccccn1)C1CCCCC1 ?
MrgX1 PAM: inactive; RGS4 block: inactive; RGS4 pot: inactive; MrgX1 ag: inactive; MrgX1 antagonist: inactive

Results for Cc1ccc(CSc2nc3ccccc3cc2C=O)cc1 ?
MrgX1 PAM: inactive; RGS4 block: inactive; RGS4 pot: -8.3*; MrgX1 ag: inactive; MrgX1 antagonist: inactive

How did Cn1c(/C(C#N)=C(\O)c2cccc(F)c2)nc2ccccc21 do in these assays?
MrgX1 PAM: inactive; RGS4 block: inactive; RGS4 pot: inactive; MrgX1 ag: inactive; MrgX1 antagonist: -5.38*

How did c1ccc(-c2nnsc2-c2ccccc2)cc1 do in these assays?
MrgX1 PAM: inactive; RGS4 block: inactive; RGS4 pot: inactive; MrgX1 ag: inactive; MrgX1 antagonist: inactive
